Drawing on ChEMBL document CHEMBL1121504, “Aporphines. 31. Synthesis and antitumor activity of aporphine nitrogen mustards” (1980), this text covers T/C for 3 compounds.

The test system of experiment [1] is Mus musculus. Description: Antitumor activity against intraperitoneally implanted lymphoid leukemia (LE1210) tumor system at dose 12.5 mg/kg. In kind it is functional. The following applies: route intraperitoneal. Put shortly: (§1)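 Murine-screen tumor implanted intraperitoneally and treated at the listed mg/kg doses under standard NCI protocols. Activity is read out as T/C, the treated-to-control ratio.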

Experiment [2] relates to P388. Description: Antitumor activity against intraperitoneally implanted lymphocytic leukemia (P388) system at dose 4 mg/kg. In kind it is functional, Mus musculus. The following applies: route intraperitoneal. In outline:
as §1

The test system of experiment [3] is P388. Description: Antitumor activity against intraperitoneally implanted lymphocytic leukemia (P388) system at dose 8 mg/kg. In kind it is functional, Mus musculus. The following applies: route intraperitoneal. In outline:
as §1

Experiment [4] deals with Mus musculus. Description: (§2) Antitumor activity against intraperitoneally implanted lymphoid leukemia (LE1210) tumor system at dose 100 mg/kg. In kind it is functional. Particulars: route intraperitoneal. In outline:
as §1

For experiment [5], the system named is Mus musculus. Description: (§3) Antitumor activity against intraperitoneally implanted lymphoid leukemia (LE1210) tumor system at dose 50 mg/kg. The following applies: route intraperitoneal. In kind it is functional. In outline:
as §1

Experiment [6] is described as follows: Antitumor activity against intracerebrally implanted ependymoblastoma (EM) tumor system at dose 8 mg/kg. The format is functional. In outline: (§4)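 Tumor implanted […] and treated at the listed mg/kg doses under standard NCI protocols. Activity is read out as T/C, the treated-to-control ratio.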
Experiment [7] in a line: Antitumor activity against intracerebrally implanted ependymoblastoma (EM) tumor system at dose 4 mg/kg. The format is functional. Put shortly: as §4
For experiment [8], the system named is Mus musculus. Description: (§5) Antitumor activity against intraperitoneally implanted lymphoid leukemia (LE1210) tumor system at dose 25 mg/kg. The format is functional. The following applies: route intraperitoneal. In outline:
as §1

For experiment [9], the system named is P388. Description: Antitumor activity against intraperitoneally implanted lymphocytic leukemia (P388) system at dose 16 mg/kg. The format is functional, Mus musculus. The following applies: route intraperitoneal. In outline:
as §1

Experiment [10] relates to Mus musculus. Nature of the experiment: Antitumor activity against intraperitoneally implanted lymphoid leukemia (LE1210) tumor system at dose 6.25 mg/kg. In kind it is functional. Particulars: route intraperitoneal. Put shortly: as §1
Experiment [11] is described as follows: Antitumor activity against intracerebrally implanted ependymoblastoma (EM) tumor system at dose 16 mg/kg. The format is functional. Put shortly: as §4
Experiment [12] has as its system P388. Nature of the experiment: Antitumor activity against intraperitoneally implanted P388 lymphocytic leukemia (P388) system at dose 25 mg/kg. In kind it is functional, Mus musculus. Particulars: route intraperitoneal. In outline: as §1
Experiment [13] concerns P388. Nature of the experiment: Antitumor activity against intraperitoneally implanted P388 lymphocytic leukemia (P388) system at dose 3.13 mg/kg. Particulars: route intraperitoneal. In kind it is functional, Mus musculus. In outline: as §1
Experiment [14] relates to P388. Description: Antitumor activity against intraperitoneally implanted P388 lymphocytic leukemia (P388) system at dose 6.25 mg/kg. The format is functional, Mus musculus. The following applies: route intraperitoneal. Put shortly:
as §1

Experiment [15] has as its system P388. Nature of the experiment: Antitumor activity against intraperitoneally implanted P388 lymphocytic leukemia (P388) system at dose 12.5 mg/kg. In kind it is functional, Mus musculus. Particulars: route intraperitoneal. Put shortly:
as §1

Experiment [16] is described as follows: Antitumor activity against intracerebrally implanted ependymoblastoma (EM) tumor system at dose 50 mg/kg. In kind it is functional. In outline:
as §4

Experiment [17] relates to L1210. The description is as §2. The following applies: route intraperitoneal. The format is functional, Mus musculus. Put shortly: as §1
Experiment [18] has as its system P388. Description: Antitumor activity against intraperitoneally implanted lymphocytic leukemia (P388) system at dose 50 mg/kg. The following applies: route intraperitoneal. In kind it is functional, Mus musculus. Put shortly: as §1
Experiment [19] in a line: Antitumor activity against intracerebrally implanted ependymoblastoma (EM) tumor system at dose 25 mg/kg. The format is functional. Put shortly: as §4
Experiment [20] concerns P388. Description: Antitumor activity against intraperitoneally implanted lymphocytic leukemia (P388) system at dose 6.25 mg/kg. The following applies: route intraperitoneal. In kind it is functional, Mus musculus. In outline:
as §1

Experiment [21] deals with P388. Nature of the experiment: Antitumor activity against intraperitoneally implanted lymphocytic leukemia (P388) system at dose 25 mg/kg. In kind it is functional, Mus musculus. The following applies: route intraperitoneal. Put shortly:
as §1

Experiment [22] relates to B16. Nature of the experiment: Antitumor activity against intracerebrally implanted B16 melanoma tumor system at dose 8 mg/kg. In kind it is functional, Mus musculus. In outline:
as §4

The test system of experiment [23] is L1210. The experiment is described as §3. In kind it is functional, Mus musculus. The following applies: route intraperitoneal. Put shortly:
as §1

For experiment [24], the system named is B16. Nature of the experiment: Antitumor activity against B16 melanoma tumor system at dose 12.5 mg/kg. The format is functional, Mus musculus. In outline:
(§6)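 B16 melanocarcinoma assay run at the listed mg/kg doses under standard NCI protocols. Activity is read out as T/C, the treated-to-control ratio.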

Experiment [25] has as its system B16. Description: Antitumor activity against B16 melanoma tumor system at dose 25 mg/kg. In kind it is functional, Mus musculus. Put shortly:
as §6

For experiment [26], the system named is B16. Nature of the experiment: Antitumor activity against intracerebrally implanted B16 melanoma tumor system at dose 16 mg/kg. The format is functional, Mus musculus. In outline: as §4
Experiment [27] relates to B16. Nature of the experiment: Antitumor activity against B16 melanoma tumor system at dose 50 mg/kg. In kind it is functional, Mus musculus. Put shortly: as §6
Experiment [28] relates to L1210. Described as §5. In kind it is functional, Mus musculus. The following applies: route intraperitoneal. Put shortly: as §1
In experiment [29] the test system is P388. Nature of the experiment: Antitumor activity against intraperitoneally implanted lymphocytic leukemia (P388) system at dose 12.5 mg/kg. The format is functional, Mus musculus. Particulars: route intraperitoneal. In outline:
as §1

Experiment [30] can be described thus: Antitumor activity against intracerebrally implanted ependymoblastoma (EM) tumor system at dose 12.5 mg/kg. The format is functional. In outline: as §4

Consider `COc1cc2c3c(c1)-c1c(ccc(OC)c1OC)CC3N(CCN(CCCl)CCCl)CC2` (stereo not given), for which the T/C in the experiment with Mus musculus [1] was 98; with P388 [2], 106; in the experiment with P388 [3] it was 127; with Mus musculus [4], 87; in the experiment with Mus musculus [5] it was 101; in [6] it was 104. Further, the T/C in [7] amounted to 108; in the experiment on Mus musculus [8], 101; with P388 [9], 113; with Mus musculus [10] it was 101; in [11], 108.
With `COc1ccc2c(c1O)-c1cc(O)cc3c1C(C2)N(C(=O)CN(CCCl)CCCl)CC3` (stereo not given), the T/C is recorded as 114 with P388 [12], 130 in the experiment on P388 [13], 149 with P388 [14] and 158 with P388 [15].
As to `COc1ccc2c(c1OC(C)=O)-c1cc(O)cc3c1C(C2)N(C(=O)CN(CCCl)CCCl)CC3` (stereo not given), the T/C in experiment [16] is reported as 86; in the experiment with L1210 [17], 88; in the experiment with P388 [18], 130; in experiment [19], 99; with P388 [20] it was 143; in the experiment on P388 [21] it was 168. Moreover, the T/C in the experiment on B16 [22] is recorded as 111; in the experiment with L1210 [23] it was 127; with B16 [24], 134; with B16 [25], 135; with B16 [26] it was 102; in the experiment with B16 [27] it was 170. Moreover, the figures for the T/C (with L1210 [28]; in the experiment on P388 [29]; in experiment [30]) were 136, 174 and 94, respectively.
